Data from ChEMBL document CHEMBL4808225, “Discovery and Characterization of Selective and Ligand-Efficient DYRK Inhibitors” (J Med Chem, 2021).

Key:
[1] = biological target: T1, Tyrosine-protein kinase JAK3 (Homo sapiens, UniProt P52333); test: Binding affinity to wild-type human partial length JAK3 JH1 catalytic domain (I781 to S1124 residues) expressed in mammalian expression system measured after 1 hr by competitive binding assay
T1 sequence (P52333 whole entry): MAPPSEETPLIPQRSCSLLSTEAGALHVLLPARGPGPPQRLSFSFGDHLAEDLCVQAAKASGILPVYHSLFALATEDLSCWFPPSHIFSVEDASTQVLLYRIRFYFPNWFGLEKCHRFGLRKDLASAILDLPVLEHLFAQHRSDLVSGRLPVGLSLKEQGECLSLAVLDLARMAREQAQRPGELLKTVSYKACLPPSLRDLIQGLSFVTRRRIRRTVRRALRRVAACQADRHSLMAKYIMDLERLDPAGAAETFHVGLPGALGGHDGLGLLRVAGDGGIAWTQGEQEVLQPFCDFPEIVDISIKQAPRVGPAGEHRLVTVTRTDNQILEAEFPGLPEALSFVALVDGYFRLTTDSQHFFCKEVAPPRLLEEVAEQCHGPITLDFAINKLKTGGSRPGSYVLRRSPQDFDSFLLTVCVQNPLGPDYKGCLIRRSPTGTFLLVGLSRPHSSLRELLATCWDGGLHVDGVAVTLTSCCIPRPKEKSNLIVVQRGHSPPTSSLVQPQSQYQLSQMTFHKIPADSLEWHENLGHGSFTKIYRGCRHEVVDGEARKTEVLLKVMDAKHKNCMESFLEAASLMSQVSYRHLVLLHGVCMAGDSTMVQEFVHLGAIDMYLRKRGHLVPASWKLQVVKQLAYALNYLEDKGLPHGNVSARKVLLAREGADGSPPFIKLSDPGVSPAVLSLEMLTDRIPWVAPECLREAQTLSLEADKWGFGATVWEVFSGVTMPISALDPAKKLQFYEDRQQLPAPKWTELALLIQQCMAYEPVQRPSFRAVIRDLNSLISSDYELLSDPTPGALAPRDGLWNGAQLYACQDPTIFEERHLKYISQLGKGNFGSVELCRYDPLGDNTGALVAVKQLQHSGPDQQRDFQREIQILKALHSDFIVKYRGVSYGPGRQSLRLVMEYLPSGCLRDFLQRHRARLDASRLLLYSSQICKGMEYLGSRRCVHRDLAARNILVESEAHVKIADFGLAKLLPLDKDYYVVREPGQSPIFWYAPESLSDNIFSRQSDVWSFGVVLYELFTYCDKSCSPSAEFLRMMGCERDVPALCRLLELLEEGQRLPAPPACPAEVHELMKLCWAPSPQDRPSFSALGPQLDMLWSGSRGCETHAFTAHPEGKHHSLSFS

[2] = biological target: Serine/threonine-protein kinase WNK2 (Homo sapiens, UniProt Q9Y3S1); test: Binding affinity to wild-type human partial length WNK2 (V47 to D482 residues) expressed in mammalian expression system measured after 1 hr by competitive binding assay
Serine/threonine-protein kinase WNK2, sequence (Q9Y3S1 whole entry, the tested form may be a part): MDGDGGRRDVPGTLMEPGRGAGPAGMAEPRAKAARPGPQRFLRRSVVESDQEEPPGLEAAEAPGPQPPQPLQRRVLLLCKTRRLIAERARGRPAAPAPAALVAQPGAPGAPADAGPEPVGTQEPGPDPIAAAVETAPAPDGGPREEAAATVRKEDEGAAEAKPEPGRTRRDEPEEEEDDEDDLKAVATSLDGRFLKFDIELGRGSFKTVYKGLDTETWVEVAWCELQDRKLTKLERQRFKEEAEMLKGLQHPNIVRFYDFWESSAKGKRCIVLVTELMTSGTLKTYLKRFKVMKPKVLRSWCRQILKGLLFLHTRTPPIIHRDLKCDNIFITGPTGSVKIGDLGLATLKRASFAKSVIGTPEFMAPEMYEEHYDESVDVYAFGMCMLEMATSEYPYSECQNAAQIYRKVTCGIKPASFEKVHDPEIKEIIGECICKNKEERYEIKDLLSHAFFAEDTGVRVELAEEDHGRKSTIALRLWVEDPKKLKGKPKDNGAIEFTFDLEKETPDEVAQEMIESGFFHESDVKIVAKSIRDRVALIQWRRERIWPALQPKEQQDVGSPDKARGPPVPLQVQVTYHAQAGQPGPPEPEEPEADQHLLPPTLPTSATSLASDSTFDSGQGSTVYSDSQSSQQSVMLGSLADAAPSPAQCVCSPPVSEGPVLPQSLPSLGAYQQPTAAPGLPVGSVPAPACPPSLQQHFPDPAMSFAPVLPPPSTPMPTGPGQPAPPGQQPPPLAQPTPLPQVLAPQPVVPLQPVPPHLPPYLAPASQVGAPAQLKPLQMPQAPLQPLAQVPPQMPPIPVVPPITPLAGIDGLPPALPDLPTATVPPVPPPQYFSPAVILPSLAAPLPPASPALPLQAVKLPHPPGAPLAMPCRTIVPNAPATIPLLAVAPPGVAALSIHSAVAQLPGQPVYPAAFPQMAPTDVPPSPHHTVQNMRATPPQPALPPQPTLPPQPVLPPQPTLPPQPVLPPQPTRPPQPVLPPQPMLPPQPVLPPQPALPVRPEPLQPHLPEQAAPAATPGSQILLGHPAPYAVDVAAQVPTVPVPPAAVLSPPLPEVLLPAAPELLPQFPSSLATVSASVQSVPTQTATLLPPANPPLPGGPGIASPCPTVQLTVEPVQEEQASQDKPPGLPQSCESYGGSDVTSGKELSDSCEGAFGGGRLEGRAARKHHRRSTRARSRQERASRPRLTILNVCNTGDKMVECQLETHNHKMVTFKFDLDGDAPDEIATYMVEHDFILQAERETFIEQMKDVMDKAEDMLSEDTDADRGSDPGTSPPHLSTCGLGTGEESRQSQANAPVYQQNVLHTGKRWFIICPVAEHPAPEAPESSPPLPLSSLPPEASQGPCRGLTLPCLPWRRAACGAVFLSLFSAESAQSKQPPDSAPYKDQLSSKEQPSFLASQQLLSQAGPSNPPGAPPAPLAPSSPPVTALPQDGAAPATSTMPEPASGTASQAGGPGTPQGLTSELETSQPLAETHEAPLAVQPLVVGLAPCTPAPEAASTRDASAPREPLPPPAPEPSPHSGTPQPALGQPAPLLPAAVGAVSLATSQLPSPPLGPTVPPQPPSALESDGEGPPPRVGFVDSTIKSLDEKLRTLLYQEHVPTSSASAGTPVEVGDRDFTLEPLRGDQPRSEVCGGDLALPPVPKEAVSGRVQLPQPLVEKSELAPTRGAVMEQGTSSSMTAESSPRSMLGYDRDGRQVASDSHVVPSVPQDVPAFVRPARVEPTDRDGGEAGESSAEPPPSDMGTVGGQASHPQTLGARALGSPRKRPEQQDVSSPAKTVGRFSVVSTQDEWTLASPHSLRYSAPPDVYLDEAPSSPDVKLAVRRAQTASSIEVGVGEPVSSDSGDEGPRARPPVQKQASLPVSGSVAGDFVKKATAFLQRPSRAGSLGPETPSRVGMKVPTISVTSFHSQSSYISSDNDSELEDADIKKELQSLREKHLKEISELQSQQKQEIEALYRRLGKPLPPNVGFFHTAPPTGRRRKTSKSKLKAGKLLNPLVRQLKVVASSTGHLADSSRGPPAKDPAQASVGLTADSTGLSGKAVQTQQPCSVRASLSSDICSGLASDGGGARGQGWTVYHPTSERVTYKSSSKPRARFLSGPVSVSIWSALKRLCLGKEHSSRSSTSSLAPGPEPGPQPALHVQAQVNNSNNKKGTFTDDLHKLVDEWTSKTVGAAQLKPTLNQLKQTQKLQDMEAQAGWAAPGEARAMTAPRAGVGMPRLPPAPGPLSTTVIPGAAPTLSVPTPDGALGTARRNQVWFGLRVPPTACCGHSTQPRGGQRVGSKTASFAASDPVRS

[3] = biological target: Calcium/calmodulin-dependent protein kinase type 1B (Homo sapiens, UniProt Q6P2M8); test: Binding affinity to wild-type human partial length CAMK1B (W9 to A311 residues) expressed in mammalian expression system measured after 1 hr by competitive binding assay
Calcium/calmodulin-dependent protein kinase type 1B, sequence (Q6P2M8 whole entry, the tested form may be a part): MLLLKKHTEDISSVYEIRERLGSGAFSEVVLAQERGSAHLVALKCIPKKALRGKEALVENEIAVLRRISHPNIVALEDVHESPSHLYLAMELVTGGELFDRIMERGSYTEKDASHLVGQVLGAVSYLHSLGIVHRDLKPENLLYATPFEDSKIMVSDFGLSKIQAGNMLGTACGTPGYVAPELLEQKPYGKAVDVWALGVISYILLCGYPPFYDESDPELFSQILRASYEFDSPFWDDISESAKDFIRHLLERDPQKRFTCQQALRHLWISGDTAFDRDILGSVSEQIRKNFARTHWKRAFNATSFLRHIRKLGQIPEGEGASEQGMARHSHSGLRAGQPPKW

[4] = biological target: T2, Dual specificity tyrosine-phosphorylation-regulated kinase 2 (Homo sapiens, UniProt Q92630); test: Binding affinity to wild-type human full length DYRK2 (M1 to S528 residues) expressed in mammalian expression system measured after 1 hr by competitive binding assay
T2 sequence (Q92630 whole entry): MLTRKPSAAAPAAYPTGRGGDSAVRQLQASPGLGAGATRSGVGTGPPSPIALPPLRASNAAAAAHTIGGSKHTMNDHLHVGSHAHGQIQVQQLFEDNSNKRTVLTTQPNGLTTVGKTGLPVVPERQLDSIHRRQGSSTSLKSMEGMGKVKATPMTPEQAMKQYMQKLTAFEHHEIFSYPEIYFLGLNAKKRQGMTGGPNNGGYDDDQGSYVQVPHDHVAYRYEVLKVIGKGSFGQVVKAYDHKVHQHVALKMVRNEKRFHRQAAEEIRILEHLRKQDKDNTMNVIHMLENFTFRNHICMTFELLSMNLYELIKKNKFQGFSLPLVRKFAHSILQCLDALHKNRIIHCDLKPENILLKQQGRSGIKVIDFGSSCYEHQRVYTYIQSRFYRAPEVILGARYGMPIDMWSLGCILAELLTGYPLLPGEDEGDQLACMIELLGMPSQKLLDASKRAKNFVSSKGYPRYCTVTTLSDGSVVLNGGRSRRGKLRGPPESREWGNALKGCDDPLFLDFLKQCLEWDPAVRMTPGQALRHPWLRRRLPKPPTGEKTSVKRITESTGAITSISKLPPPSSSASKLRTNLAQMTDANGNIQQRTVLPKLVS

[5] = biological target: Dual specificity tyrosine-phosphorylation-regulated kinase 1B (Homo sapiens) (UniProt Q9Y463); test: Inhibition of wild-type human full length DYRK1B (M1 to S629 residues) expressed in bacterial expression system assessed as remaining activity at 1 uM by Kinomescan method relative to control
Dual specificity tyrosine-phosphorylation-regulated kinase 1B (Homo sapiens), sequence (Q9Y463 whole entry, looked up, the tested form may be a part): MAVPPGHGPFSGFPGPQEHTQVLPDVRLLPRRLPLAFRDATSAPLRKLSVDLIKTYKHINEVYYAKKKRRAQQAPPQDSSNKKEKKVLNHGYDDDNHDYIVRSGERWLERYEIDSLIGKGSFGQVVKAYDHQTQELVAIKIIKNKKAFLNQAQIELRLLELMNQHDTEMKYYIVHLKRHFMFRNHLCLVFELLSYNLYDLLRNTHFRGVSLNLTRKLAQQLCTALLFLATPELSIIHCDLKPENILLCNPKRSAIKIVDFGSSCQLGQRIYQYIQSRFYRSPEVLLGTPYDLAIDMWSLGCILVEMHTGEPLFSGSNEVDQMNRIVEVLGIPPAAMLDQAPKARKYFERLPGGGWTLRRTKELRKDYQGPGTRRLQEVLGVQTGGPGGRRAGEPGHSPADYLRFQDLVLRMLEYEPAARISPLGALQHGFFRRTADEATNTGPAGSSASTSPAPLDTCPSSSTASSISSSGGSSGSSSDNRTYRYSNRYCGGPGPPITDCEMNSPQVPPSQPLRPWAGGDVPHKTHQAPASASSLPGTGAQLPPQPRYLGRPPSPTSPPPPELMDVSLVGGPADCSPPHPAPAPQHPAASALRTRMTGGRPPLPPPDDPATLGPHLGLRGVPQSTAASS
Outline: (§1)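 KINOMEscan competition binding panel run with inhibitor at 1 μM; read-out is remaining kinase activity (percent of control).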

[6] = biological target: Glycogen synthase kinase-3 beta (Homo sapiens) (UniProt P49841); test: Inhibition of wild-type human full length GSK3B (M1 to T433 residues) expressed in mammalian expression system assessed as remaining activity at 1 uM by Kinomescan method relative to control; outline: as §1
Glycogen synthase kinase-3 beta (Homo sapiens), sequence (P49841 whole entry, looked up, the tested form may be a part): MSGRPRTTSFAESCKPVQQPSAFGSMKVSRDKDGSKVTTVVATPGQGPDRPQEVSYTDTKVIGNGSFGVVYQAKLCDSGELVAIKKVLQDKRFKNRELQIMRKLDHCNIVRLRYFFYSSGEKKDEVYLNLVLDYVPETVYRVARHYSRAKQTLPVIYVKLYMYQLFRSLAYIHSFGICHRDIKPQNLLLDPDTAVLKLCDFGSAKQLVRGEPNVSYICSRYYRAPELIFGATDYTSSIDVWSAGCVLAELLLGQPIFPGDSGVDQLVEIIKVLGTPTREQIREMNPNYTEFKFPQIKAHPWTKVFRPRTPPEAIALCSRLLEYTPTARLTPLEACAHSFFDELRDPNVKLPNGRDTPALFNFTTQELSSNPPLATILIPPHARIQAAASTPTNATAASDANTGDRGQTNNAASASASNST

[7] = AUC infinity in Sprague-Dawley rat at 1 mg/kg, iv; format: ADME, organism-based; design: time infinity, route intravenous, dose 1 mg/kg; details: in vivo
Outline: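 Single intravenous dose of 1 mg/kg given to fed Sprague–Dawley rats (n = 3); plasma and brain samples collected for pharmacokinetic parameters, with total brain:plasma ratio computed.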

[8] = biological target: MAP kinase-interacting serine/threonine-protein kinase 2 (Homo sapiens, UniProt Q9HBH9); test: Binding affinity to wild-type human partial length MKNK2 (G63 to S388 residues) expressed in mammalian expression system measured after 1 hr by competitive binding assay
MAP kinase-interacting serine/threonine-protein kinase 2, sequence (Q9HBH9 whole entry, the tested form may be a part): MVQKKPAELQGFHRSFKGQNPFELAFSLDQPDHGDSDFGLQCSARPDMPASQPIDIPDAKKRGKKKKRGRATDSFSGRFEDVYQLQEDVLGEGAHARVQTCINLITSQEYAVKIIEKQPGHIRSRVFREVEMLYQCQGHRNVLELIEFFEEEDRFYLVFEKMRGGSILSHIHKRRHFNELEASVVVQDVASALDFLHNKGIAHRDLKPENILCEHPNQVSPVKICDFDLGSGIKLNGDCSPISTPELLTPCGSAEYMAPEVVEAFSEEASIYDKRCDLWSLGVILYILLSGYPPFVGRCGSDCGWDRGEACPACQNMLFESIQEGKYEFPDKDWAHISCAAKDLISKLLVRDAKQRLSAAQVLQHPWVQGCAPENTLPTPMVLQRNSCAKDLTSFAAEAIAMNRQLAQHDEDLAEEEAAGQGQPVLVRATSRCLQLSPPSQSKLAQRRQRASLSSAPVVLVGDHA

[9] = biological target: Cyclin-dependent kinase 2 (Homo sapiens) (UniProt P24941); test: Inhibition of wild-type human full length CDK2 (M1 to L298 residues) expressed in bacterial expression system assessed as remaining activity at 1 uM by Kinomescan method relative to control; outline: as §1

- Kd [1]: 1800 nM
- Kd [2]: 10000 nM
- Kd [3]: 10000 nM
- Kd [4]: 360 nM
- Activity [5]: 2.7%
- Activity [6]: 94%
- AUC [7]: 276.4 ng·h/mL
- Kd [8]: 1800 nM
- Activity [9]: 100%
SMILES: CN(C)c1nccc(-c2cnn3ncccc23)n1
